The subject of experiment [1] is Helicobacter pylori. In words: Antibacterial activity against CagA-expressing Helicobacter pylori SI10 isolated from chronic gastritis patient after 24 hrs compound exposure followed by incubation on Columbia-blood agar plate for 3 to 5 days. In kind it is functional. An outline of the steps: (§1)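 Broth microdilution MBC against clinical H. pylori isolates (cagA by PCR; stocks kept frozen in Columbia broth with 20% glycerol). Compound dissolved in water with 4% DMSO, filter-sterilized, double diluted in Brucella broth with 10% fetal bovine serum. Inoculum about 10^6 CFU/mL from 48 h microaerobic Brucella agar-BFS cultures. Plates held microaerobically at 37 °C for 24 and 48 h. Each well was then spotted onto Columbia-blood agar for 3-5 days. MBC is the lowest concentration giving no regrowth. Triplicate, mean ± SD.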

In experiment [2] the test system is Helicobacter pylori. In words: Antibacterial activity against CagA-expressing Helicobacter pylori G39 isolated from chronic gastritis patient after 24 hrs compound exposure followed by incubation on Columbia-blood agar plate for 3 to 5 days. Type of experiment: functional. An outline of the steps: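 Compound dissolved in water with 4% DMSO, filter-sterilized, and serially twofold diluted in Brucella broth with 10% bovine fetal serum. Inoculum from 48 h microaerobic Brucella agar-BFS cultures, added at approximately 10^6 CFU/mL final. Broth incubated microaerobically at 37 °C for 24 or 48 h, then each dilution subcultured onto Columbia-blood agar. MBC is the lowest concentration with no growth on subculture. Triplicate; mean ± SD.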

Experiment [3] has as its system Helicobacter pylori. In words: Bactericidal activity against CagA-expressing Helicobacter pylori Ma01 isolated from chronic gastritis patient compound exposure followed by incubation on Columbia-blood agar plate for 3 to 5 days. In kind it is functional, organism-based. Conditions: TDE = time-dependent effect. An outline of the steps:
as §1

Here are results for one molecule from ChEMBL document CHEMBL1932999, “Increased susceptibility to resveratrol of Helicobacter pylori strains isolated from patients with gastric carcinoma” (2011).

≈ marks a conversion by molar mass, not a printed value.

By MBC is commonly meant the smallest concentration meeting the test's criterion for killing. Low values mean more potent killing, high ones less potent killing. For `Oc1ccc(/C=C/c2cc(O)cc(O)c2)cc1` [RESVERATROL], the minimal bactericidal concentration (MBC) in the experiment with Helicobacter pylori [1] came to 589 µg/mL (≈ 2580 µM); with Helicobacter pylori [2], 640 µg/mL (≈ 2800 µM). The Activity entry in the experiment on Helicobacter pylori [3] is “tde”.
